# The source made the active and inactive calls. The rule behind the calls is not given here.
# Experiments:
# THP-1 [1] = assay: Cytotoxicity against human THP1 cells assessed as reduction in cell viability up to 10 uM after 24 hrs in presence of LPS by MTT asssay; type: cell-based; conditions: thp-1, 24 h
# Method in brief: (§1)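 THP-1 monocytes in RPMI with 10% heat-inactivated FBS, used at 0.5 × 10^6 cells/mL. Cells exposed to compounds at 0–10 μM, with or without LPS (100 ng/mL), for up to 24 h. Viability read by MTT assay.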
# [2] = target: Toll-like receptor 4 (Mus musculus) (UniProt Q9QUK6); assay: Antagonist activity at TLR4 in mouse RAW blue cells assessed as inhibition of LPS-induced NF-kappaB activation-mediated SEAP production preincubated for 30 mins followed by LPS addition measured after 16 hrs by NF-kappaB reporter gene assay
# [3] = target: Toll-like receptor 4 (Mus musculus) (UniProt Q9QUK6); assay: Agonist activity at TLR4 in mouse RAW blue cells assessed as increase in NF-kappaB activation-mediated SEAP production up to 10 uM measured after 20 hrs by SEAP reporter gene assay
# Toll-like receptor 4 = Toll-like receptor 4 (Homo sapiens, UniProt O00206); assay: Antagonist activity at human TLR4 expressed in HEK blue cells assessed as inhibition of LPS-induced NF-kappaB activation-mediated SEAP production preincubated for 30 mins followed by LPS addition measured after overnight incubation in absence of light by NF-kappaB reporter gene assay; type: cell-based
# Method in brief: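 HEK-Blue hTLR4 cells (stably expressing hTLR4, hMD-2, hCD14 and an NF-κB/AP-1-driven SEAP reporter) seeded at 4 × 10^4/well, incubated overnight at 37 °C. Compound (in water or DMSO–H2O 1:1) added 30 min before 100 ng/mL E. coli O55:B5 LPS, then overnight incubation. Supernatant SEAP read with pNPP, 2–4 h in the dark at room temperature, OD 405 nm. Normalized to LPS alone; four-parameter logistic fit for IC50; ≥3 independent experiments.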
# THP-1 [4] = assay: Cytotoxicity against human THP1 cells assessed as reduction in cell viability up to 10 uM after 24 hrs in absence of LPS by MTT asssay; type: cell-based; conditions: thp-1, 24 h; method in brief: as §1
# [5] = Cytotoxicity against HEK-Blue cells assessed as reduction in cell viability at 10 uM after overnight incubation by MTT assay; type: cell-based; conditions: human
# Method in brief: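 MTT viability assay in HEK-Blue hTLR4 cells seeded at 4 × 10^4/well in phenol red-free DMEM and incubated overnight. Cells then treated overnight with the highest compound concentration used in the activity assays (10 μM). MTT (5 mg/mL in PBS) added for 3 h; formazan dissolved in 0.1 N HCl/2-propanol; absorbance 570 nm. Normalized to untreated (PBS) control; mean ± SEM of three independent experiments.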
# [6] = target: Toll-like receptor 4 (Mus musculus) (UniProt Q9QUK6); assay: Antagonist activity at TLR4 in mouse RAW blue cells assessed as inhibition of LPS-induced NF-kappaB activation-mediated SEAP production up to 10 uM preincubated for 30 mins followed by LPS addition measured after 16 hrs by NF-kappaB reporter gene assay
# Chain of Toll-like receptor 4 (O00206 whole entry): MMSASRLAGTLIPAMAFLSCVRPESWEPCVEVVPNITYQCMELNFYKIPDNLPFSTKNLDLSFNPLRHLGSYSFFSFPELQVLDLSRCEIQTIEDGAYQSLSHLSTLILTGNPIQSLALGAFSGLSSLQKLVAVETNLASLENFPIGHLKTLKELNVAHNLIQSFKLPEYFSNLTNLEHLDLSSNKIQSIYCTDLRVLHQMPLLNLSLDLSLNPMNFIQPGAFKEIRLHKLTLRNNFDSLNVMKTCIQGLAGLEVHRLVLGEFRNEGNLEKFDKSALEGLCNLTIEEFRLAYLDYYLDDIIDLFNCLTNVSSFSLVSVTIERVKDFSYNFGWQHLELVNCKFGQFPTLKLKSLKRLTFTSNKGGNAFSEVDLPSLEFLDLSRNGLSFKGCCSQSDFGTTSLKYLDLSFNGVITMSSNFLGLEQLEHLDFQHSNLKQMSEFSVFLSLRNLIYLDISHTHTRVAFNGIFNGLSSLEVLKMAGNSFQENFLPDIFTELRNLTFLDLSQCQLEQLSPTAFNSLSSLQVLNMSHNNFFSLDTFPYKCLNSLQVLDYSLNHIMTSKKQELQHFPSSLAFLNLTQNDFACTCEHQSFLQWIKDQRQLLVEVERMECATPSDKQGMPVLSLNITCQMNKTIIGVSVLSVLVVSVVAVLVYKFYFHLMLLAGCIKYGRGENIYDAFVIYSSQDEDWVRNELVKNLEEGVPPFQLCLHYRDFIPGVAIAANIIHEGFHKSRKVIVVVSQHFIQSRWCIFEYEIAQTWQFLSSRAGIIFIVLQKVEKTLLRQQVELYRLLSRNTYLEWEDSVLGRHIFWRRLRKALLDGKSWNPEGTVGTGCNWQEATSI
# Chain of Toll-like receptor 4 (Mus musculus) (Q9QUK6 whole entry, looked up): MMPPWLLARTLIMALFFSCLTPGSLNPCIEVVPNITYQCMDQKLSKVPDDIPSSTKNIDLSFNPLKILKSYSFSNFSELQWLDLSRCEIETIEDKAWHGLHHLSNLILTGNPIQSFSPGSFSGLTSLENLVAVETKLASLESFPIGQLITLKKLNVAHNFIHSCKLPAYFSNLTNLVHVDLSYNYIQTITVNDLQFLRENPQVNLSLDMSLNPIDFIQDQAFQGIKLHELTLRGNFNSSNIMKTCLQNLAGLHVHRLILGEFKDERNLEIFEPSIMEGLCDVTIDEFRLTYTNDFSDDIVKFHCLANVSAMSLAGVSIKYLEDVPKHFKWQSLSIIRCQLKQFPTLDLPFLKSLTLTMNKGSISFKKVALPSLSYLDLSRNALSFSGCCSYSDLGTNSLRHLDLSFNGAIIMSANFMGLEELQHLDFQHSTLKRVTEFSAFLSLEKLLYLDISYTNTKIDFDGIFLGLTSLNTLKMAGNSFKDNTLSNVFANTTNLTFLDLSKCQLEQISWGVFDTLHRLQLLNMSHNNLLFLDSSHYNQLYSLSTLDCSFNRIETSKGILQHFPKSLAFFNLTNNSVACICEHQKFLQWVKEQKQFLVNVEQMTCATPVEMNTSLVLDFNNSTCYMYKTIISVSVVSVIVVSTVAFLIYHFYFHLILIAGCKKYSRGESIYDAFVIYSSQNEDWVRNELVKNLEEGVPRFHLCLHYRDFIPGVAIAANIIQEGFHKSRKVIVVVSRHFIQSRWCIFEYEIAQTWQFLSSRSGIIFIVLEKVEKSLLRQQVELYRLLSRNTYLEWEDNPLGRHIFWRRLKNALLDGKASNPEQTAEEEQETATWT
smiles,measurement,setting,value
CCCCCCCCCCCCCC(=O)N[C@H]1[C@@H](OP(=O)(O)O)O[C@H](CO)[C@@H](OP(=O)(O)O)[C@@H]1OC(=O)CCCCCCCCCCCCC,Activity,THP-1 [1],Non-Toxic
same,IC50,[2],7.7 µM
same,Activity,[3],Not Active
same,IC50,Toll-like receptor 4,2 µM
same,inhibition,Toll-like receptor 4,Dose-dependent effect
same,Activity,THP-1 [4],Non-Toxic
CCCCCCCCCCCC(=O)N[C@H]1[C@@H](OP(=O)([O-])O)O[C@H](CO)[C@@H](OP(=O)([O-])O)[C@@H]1OC(=O)CCCCCCCCCCC.[Na+].[Na+],Activity,THP-1 [1],Non-Toxic
same,IC50,[2],1.7 µM
same,Activity,[5],Non-Toxic
same,Activity,[3],Not Active
same,IC50,Toll-like receptor 4,0.63 µM
same,inhibition,Toll-like receptor 4,Dose-dependent effect
same,Activity,THP-1 [4],Non-Toxic
CCCCCCCCCCCCCCCC(=O)N[C@H]1[C@@H](OP(=O)([O-])O)O[C@H](CO)[C@@H](OP(=O)([O-])O)[C@@H]1OC(=O)CCCCCCCCCCCCCCC.[Na+].[Na+],Activity,THP-1 [1],Non-Toxic
same,Activity,[5],Non-Toxic
same,Activity,[3],Not Active
same,inhibition,[6],inactive
same,Activity,THP-1 [4],Non-Toxic
CCCCCCCCCC(=O)N[C@H]1[C@@H](OP(=O)([O-])O)O[C@H](CO)[C@@H](OP(=O)([O-])O)[C@@H]1OC(=O)CCCCCCCCC.[Na+].[Na+],Activity,THP-1 [1],Non-Toxic
same,IC50,[2],42 µM
same,Activity,[5],Non-Toxic
same,Activity,[3],Not Active
same,IC50,Toll-like receptor 4,5.45 µM
same,inhibition,Toll-like receptor 4,Dose-dependent effect
same,Activity,THP-1 [4],Non-Toxic

# — ChEMBL document CHEMBL4033792, “Structure-Activity Relationship in Monosaccharide-Based Toll-Like Receptor 4 (TLR4) Antagonists” (J Med Chem, 2018)
